Source: PubChem (The Scripps Research Institute Molecular Screening Center)
TAAR1 ag = human TAAR1 agonism | CHO RD-HGA16 TAAR1, Fluo-8 calcium fluorescence; vehicle wells 0%, saturating PEA agonist 100% | hit rate 0.99% among 360,000 | activation, % at 3 µM | Q96RJ0 | AID 624467;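 active = activation above the mean activation of all test compounds in the run plus 3 SD, cut at about 38% in these data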
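Assay system – CHO-derived RD-HGA16 cells with stable Gα16 and human TAAR1 · Compound dosing – one-point dosing at 3 µM (nominal) · Incubation – 17-24 h seeding, 75 min 37 °C dye, 30 min RT · Measured by – kinetic Fluo-8 calcium fluorescence · Control set – DMSO vehicle as 0%, PEA at EC100 as 100% · Repeats – single well for each compound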
TAAR1 antagonist = antagonists of human TAAR1 | Q96RJ0 | CHO RD-HGA16 TAAR1, Fluo-8 calcium fluorescence, antagonist | inhibition, % at 3 µM | hit rate 1.5% among 360,000;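 active = inhibition above a per-plate cutoff, the mean inhibition of test compounds on that plate plus 3 SD, cut at about 49% in these data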;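 note: 0% = DMSO plus EC80 beta-PEA response and 100% = DMSO alone without agonist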
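Test system: hTAAR1-expressing CHO RD-HGA16 cells, Gα16-coupled; Probe or stimulus: EC80 β-phenethylamine stimulus; Compound dosing: single nominal final test compound concentration of 3 µM; Timing: 140 s kinetic read after compound, 140 s after agonist; Signal: Fluo-8 calcium-sensitive fluorescence; Measure: % inhibition of agonist calcium response; Controls: DMSO and EC80 PEA controls.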
V1R ag counter = V1a receptor agonism, counter-screen for OXTR agonists | activation, % at 3 µM | P37288 | CHO-V1R cells, Fluo-8 calcium fluorescence, agonist mode; 0% DMSO, 100% 3 nM vasopressin | hit rate 0.25% among 320,000;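 active = activation above the mean activation of all tested compounds plus 3 SD, per screening run, cut at about 20% in these data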;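 note: signal is peak over basal fluorescence ratio across a 100 second FLIPR read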
Target sequence (P37288 whole entry, looked up): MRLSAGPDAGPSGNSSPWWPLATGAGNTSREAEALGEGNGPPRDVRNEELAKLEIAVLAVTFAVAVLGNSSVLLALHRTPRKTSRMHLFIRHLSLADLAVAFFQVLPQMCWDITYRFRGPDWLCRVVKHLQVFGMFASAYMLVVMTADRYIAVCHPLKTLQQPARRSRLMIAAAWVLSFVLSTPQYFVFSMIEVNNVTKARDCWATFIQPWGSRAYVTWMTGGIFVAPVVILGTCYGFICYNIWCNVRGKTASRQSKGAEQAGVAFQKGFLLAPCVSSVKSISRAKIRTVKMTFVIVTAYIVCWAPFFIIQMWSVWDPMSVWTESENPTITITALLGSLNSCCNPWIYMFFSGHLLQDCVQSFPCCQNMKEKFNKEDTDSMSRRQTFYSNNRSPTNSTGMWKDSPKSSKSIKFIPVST
OXTR potentiator = human OXTR potentiation; P30559; CHO-OTR cells, Fluo-8 calcium fluorescence, potentiator mode; 0% = oxytocin EC15, 100% = EC100; activation, % at 3 µM; hit rate 0.061% among 320,000; AID 2445;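 active = activation above that plate's cutoff, the mean activation of tested compounds plus 3 SD, cut at about 6.6% in these data, passing the limit was not always enough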;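 note: 100% uses oxytocin at 75 nM as the full agonist control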
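Assay system: CHO-OTR cells, human receptor / Also added: oxytocin at about EC15, sub-maximal agonist stimulus / Dosing: single dose, 3.0 µM nominal final compound concentration / Incubation: 6 min pre-incubation, 100 s read / Technique: Fluo-8 calcium dye fluorescence / Read-out: % activation vs EC15 and EC100 oxytocin / Benchmarks: EC15 oxytocin low, 75 nM oxytocin high / Replicates: singlicate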
OXTR ag = agonists of human oxytocin receptor; P30559; CHO-OTR cells, Fluo-8 calcium fluorescence; normalized: DMSO 0%, oxytocin 100%; activation, % at 3 µM; hit rate 0.32% among 320,000;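 active = activation above the mean of all tested compounds plus 3 SD, cutoff set per screening run, cut at about 20% in these data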;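 note: peak over basal fluorescence ratio from a 100 s FLIPR kinetic read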
Active calls of the source: *; nt = no result given. Only some compounds are listed: those with a hit (about 2.3% of all), similar ones and a draw of the others.

SMILES | TAAR1 ag | TAAR1 antagonist | V1R ag counter | OXTR potentiator | OXTR ag
N#C/C(=C/c1ccc(N2CCOCC2)o1)c1nc2ccccc2[nH]1 | 49* | 28 | 21* | -12 | 40*
O=C(c1cn(-c2ccccc2)nc1-c1cccs1)N1CCN(c2ccccn2)CC1 | 11 | 49* | 0 | -5 | -2
NNC(=O)c1ccc(N2CCc3ccccc32)c([N+](=O)[O-])c1 | -1 | 55* | 0 | -6 | 1
O=C(NCc1ccc(F)cc1)C(c1ccco1)N(C(=O)c1csnn1)c1ccccc1 (centres undefined) | 4 | 13 | 1 | -10 | 1
C[C@]12CCC3c4ccc(O)cc4CCC3C1CC/C2=N\N (some centres undefined) | 7 | -40 | 2 | -8 | 2
O=C(C1=C(O)C(=O)N(c2nccs2)C1c1ccccc1)c1cc2ccccc2o1 (centres undefined) | 5 | -38 | 186* | -9 | 20*
Fc1ccc(NC(=S)NC2CCN(Cc3ccccc3)CC2)cc1 | 10 | -15 | 4 | -18 | 6
COc1ccc(-c2nn(-c3ccccc3)cc2/C=N/NC(=O)c2ccc3c(c2)OCO3)cc1 | nt | nt | 1 | -10 | -1
CC(=NCc1cccc(Cl)c1)c1nc(-c2ccco2)oc1O | 0 | -16 | 0 | 2 | -1
O=C(NC1CCCC1)c1ccc(CSCc2ccccc2F)o1 | 14 | 3 | 0 | -2 | -1
Cc1ccc(NC(=O)CSCC(=O)Nc2ccc(N3CCOCC3)c(Cl)c2)cc1 | 10 | 5 | 1 | -14 | 0
Cc1ccc(/C=C/c2nc3ccccc3[nH]2)o1 | 1 | 14 | 0 | -7 | -1
Cc1ccc(-c2cc(C(=O)N3CCN(c4ncccn4)CC3)c3cc(Br)ccc3n2)o1 | 24 | 59* | 0 | -4 | 0
O=C(NCCC1=CCCCC1)C1CCN(S(=O)(=O)c2ccccc2)CC1 | 0 | 13 | 1 | -3 | 0
CN(CC(=O)Nc1cccc(F)c1)CC(=O)Nc1cccc2ccccc12 | 46* | 59* | 2 | -8 | 4
COc1ccc(C(CC(=O)NCc2ccccc2)Sc2n[nH]c(-c3ccc(Cl)cc3)n2)cc1 (centres undefined) | 6 | -5 | 0 | -2 | -1
O=C(N/N=C/c1ccc(OC(=O)c2ccccc2)c([N+](=O)[O-])c1)c1ccc(O)cc1 | 0 | 53* | 0 | 1 | 0
N#CC1(c2ccccc2)CCC(NCCc2ccccc2)CC1 (centres undefined) | 41* | 9 | 5 | -19 | 2
CCOC(=O)C1CCCN(Cc2nc3ccc([N+](=O)[O-])cc3c(=O)n2-c2ccc(OC)cc2OC)C1 (centres undefined) | 46* | 69* | -1 | 5 | -1
CCN1CCN(c2ccc(S(=O)(=O)N3CCCCC3)cc2NC(=O)Cc2ccc(Cl)c(Cl)c2)CC1 | nt | nt | 49* | -18 | 86*
CCOC(=O)C(Cc1ccc(NC(=O)/C(=C/c2ccc(OC(C)=O)cc2)NC(C)=O)cc1)N1C(=O)c2ccccc2C1=O (centres undefined) | 11 | 49* | 1 | -21 | 0
Cc1sc2ncnc(N3CCC(C(=O)Nc4ccc(Cl)c(Cl)c4)CC3)c2c1C | 16 | 24 | 1 | -8 | 0
Cc1ccc(C(=O)Oc2cccc(NC(=O)c3cccs3)c2)cc1S(=O)(=O)N1CCOCC1 | 11 | 57* | 0 | -19 | -2
CSC1=NC2(CC(c3ccccc3)Oc3cc(O)ccc32)CC(C)(C)N1 (centres undefined) | 30 | 7 | 42* | -21 | 21*
CC1CC(C)CN(C(=O)c2ccc(CNc3c(N4CCCC4)c(=O)c3=O)cc2)C1 (centres undefined) | 0 | -14 | 0 | -1 | 0
COc1ccc(C2(c3ccc(OC)cc3)NC(=O)N(CC(=O)NCC(C)c3ccccc3)C2=O)cc1 (centres undefined) | 22 | 57* | 3 | -7 | 0
Cc1ccc2c(c1C)-c1c(ccc(C)c1C)C(=O)C2=O | 2 | 62* | nt | nt | nt
CCOc1ccc(NS(=O)(=O)c2ccc(C(=O)NCCN3CCOCC3)cc2)cc1 | 3 | -8 | -1 | 1 | 0
COc1ccc(NC(=O)Cn2nnc(-c3ccccc3NC(=O)c3ccco3)n2)cc1 | 9 | 8 | -1 | -9 | 1
